From ChEMBL document CHEMBL4261538, “Synthesis and molecular docking studies of xanthone attached amino acids as potential antimicrobial and anti-inflammatory agents” (Medchemcomm, 2017)
Active and inactive are the calls of the source. The calls are words filed in the database; no cut-off is given here.

Experiments:
[1] = tested on: Staphylococcus aureus; experiment: Antibacterial activity against Staphylococcus aureus at 50 ug/ml incubated for 24 hrs by agar well diffusion method; assay type: functional; settings: read-out: DIZ
Method in brief: (§1)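 Bacteria grown in nutrient broth at 37 °C for 24 h, then subcultured at room temperature. Compounds dissolved in DMSO at 5 mg mL⁻¹ and 5–20 µL added to 6 mm wells, giving 25, 50, 75, 100 µg per well. Gentamicin was the positive control and DMSO the negative control. Plates held at 37 °C for 24 h, then inhibition zone diameter (mm) measured. Values are means of three determinations.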

[2] = tested on: Aspergillus niger; experiment: Antifungal activity against Aspergillus niger incubated for 48 to 72 hrs by microdilution method; assay type: functional
Method in brief: (§2)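 Sabouraud agar plates inoculated with fungal suspension at 10⁵ CFU mL⁻¹ plus serially diluted compounds and bavistin reference, both in DMSO. Incubated at 25 °C for 48–72 h. MIC is the lowest concentration completely inhibiting growth. Values are means of three determinations.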

[3] = tested on: Bacillus subtilis; experiment: Antibacterial activity against Bacillus subtilis at 25 ug/ml incubated for 24 hrs by agar well diffusion method; assay type: functional; settings: read-out: DIZ; method in brief: as §1
[4] = tested on: Staphylococcus aureus; experiment: Antibacterial activity against Staphylococcus aureus at 100 ug/ml incubated for 24 hrs by agar well diffusion method; assay type: functional; settings: read-out: DIZ; method in brief: as §1
[5] = tested on: Candida albicans; experiment: Antifungal activity against Candida albicans at 75 ug/ml incubated for 48 hrs by agar well diffusion method; assay type: functional; settings: read-out: DIZ
Method in brief: (§3)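 Compounds dissolved in DMSO at 5 mg mL⁻¹ and 5–20 µL added to 6 mm wells, giving 25, 50, 75, 100 µg per well. Bavistin was the positive control and DMSO the negative control. Plates incubated at 28 °C for 48 h, then inhibition zone diameter (mm) measured. Values are means of three determinations.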

[6] = tested on: Fusarium oxysporum; experiment: Antifungal activity against Fusarium oxysporum at 100 ug/ml incubated for 48 hrs by agar well diffusion method; assay type: functional; settings: read-out: DIZ; method in brief: as §3
[7] = tested on: Bacillus subtilis; experiment: Antibacterial activity against Bacillus subtilis at 100 ug/ml incubated for 24 hrs by agar well diffusion method; assay type: functional; settings: read-out: DIZ; method in brief: as §1
[8] = tested on: Klebsiella pneumoniae; experiment: Antibacterial activity against Klebsiella pneumoniae incubated for 24 hrs by microdilution method; assay type: functional
[9] = tested on: Klebsiella pneumoniae; experiment: Antibacterial activity against Klebsiella pneumoniae at 25 ug/ml incubated for 24 hrs by agar well diffusion method; assay type: functional; settings: read-out: DIZ; method in brief: as §1
[10] = tested on: Aspergillus niger; experiment: Antifungal activity against Aspergillus niger at 25 ug/ml incubated for 48 hrs by agar well diffusion method; assay type: functional; settings: read-out: DIZ; method in brief: as §3
[11] = tested on: Escherichia coli; experiment: Antibacterial activity against Escherichia coli at 25 ug/ml incubated for 24 hrs by agar well diffusion method; assay type: functional; settings: read-out: DIZ; method in brief: as §1
[12] = tested on: Candida albicans; experiment: Antifungal activity against Candida albicans at 25 ug/ml incubated for 48 hrs by agar well diffusion method; assay type: functional; settings: read-out: DIZ; method in brief: as §3
[13] = tested on: Escherichia coli; experiment: Antibacterial activity against Escherichia coli incubated for 24 hrs by microdilution method; assay type: functional
[14] = tested on: Staphylococcus aureus; experiment: Antibacterial activity against Staphylococcus aureus at 75 ug/ml incubated for 24 hrs by agar well diffusion method; assay type: functional; settings: read-out: DIZ; method in brief: as §1
[15] = tested on: Staphylococcus aureus; experiment: Induction of cell membrane damage in Staphylococcus aureus assessed as cell content leakage at MIC after 2 hrs by SEM analysis; assay type: functional, organism-based
[16] = tested on: Candida albicans; experiment: Antifungal activity against Candida albicans at 50 ug/ml incubated for 48 hrs by agar well diffusion method; assay type: functional; settings: read-out: DIZ; method in brief: as §3
[17] = tested on: Fusarium oxysporum; experiment: Antifungal activity against Fusarium oxysporum at 75 ug/ml incubated for 48 hrs by agar well diffusion method; assay type: functional; settings: read-out: DIZ; method in brief: as §3
[18] = tested on: Bacillus subtilis; experiment: Antibacterial activity against Bacillus subtilis at 50 ug/ml incubated for 24 hrs by agar well diffusion method; assay type: functional; settings: read-out: DIZ; method in brief: as §1
[19] = tested on: Klebsiella pneumoniae; experiment: Antibacterial activity against Klebsiella pneumoniae at 75 ug/ml incubated for 24 hrs by agar well diffusion method; assay type: functional; settings: read-out: DIZ; method in brief: as §1
[20] = tested on: Bacillus subtilis; experiment: Antibacterial activity against Bacillus subtilis at 75 ug/ml incubated for 24 hrs by agar well diffusion method; assay type: functional; settings: read-out: DIZ; method in brief: as §1
[21] = tested on: Escherichia coli; experiment: Antibacterial activity against Escherichia coli at 50 ug/ml incubated for 24 hrs by agar well diffusion method; assay type: functional; settings: read-out: DIZ; method in brief: as §1
[22] = tested on: Fusarium oxysporum; experiment: Antifungal activity against Fusarium oxysporum at 50 ug/ml incubated for 48 hrs by agar well diffusion method; assay type: functional; settings: read-out: DIZ; method in brief: as §3
[23] = tested on: Klebsiella pneumoniae; experiment: Antibacterial activity against Klebsiella pneumoniae at 50 ug/ml incubated for 24 hrs by agar well diffusion method; assay type: functional; settings: read-out: DIZ; method in brief: as §1
[24] = tested on: Escherichia coli; experiment: Antibacterial activity against Escherichia coli at 75 ug/ml incubated for 24 hrs by agar well diffusion method; assay type: functional; settings: read-out: DIZ; method in brief: as §1
[25] = tested on: Fusarium oxysporum; experiment: Antifungal activity against Fusarium oxysporum incubated for 48 to 72 hrs by microdilution method; assay type: functional; method in brief: as §2
[26] = tested on: Aspergillus niger; experiment: Antifungal activity against Aspergillus niger at 100 ug/ml incubated for 48 hrs by agar well diffusion method; assay type: functional; settings: read-out: DIZ; method in brief: as §3
[27] = tested on: Escherichia coli; experiment: Antibacterial activity against Escherichia coli at 100 ug/ml incubated for 24 hrs by agar well diffusion method; assay type: functional; settings: read-out: DIZ; method in brief: as §1
[28] = tested on: Bacillus subtilis; experiment: Antibacterial activity against Bacillus subtilis incubated for 24 hrs by microdilution method; assay type: functional
[29] = tested on: Erythrocyte; experiment: Anti-inflammatory activity in human RBC assessed as inhibition of hypotonic solution-induced hemolysis after 10 mins by spectrophotometric method; assay type: functional, cell-based
Method in brief: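 Human blood (heparinized) washed with 0.9% saline, packed cells made into a 40% v/v stock in isotonic phosphate buffer (154 mM NaCl, 10 mM sodium phosphate, pH 7.4). Stock RBC mixed with hypotonic buffer (50 mM NaCl, 10 mM phosphate, pH 7.4) plus sample at 20–100 µg mL⁻¹.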

[30] = tested on: Candida albicans; experiment: Antifungal activity against Candida albicans incubated for 48 to 72 hrs by microdilution method; assay type: functional; method in brief: as §2
[31] = tested on: Klebsiella pneumoniae; experiment: Antibacterial activity against Klebsiella pneumoniae at 100 ug/ml incubated for 24 hrs by agar well diffusion method; assay type: functional; settings: read-out: DIZ; method in brief: as §1
[32] = tested on: Staphylococcus aureus; experiment: Antibacterial activity against Staphylococcus aureus incubated for 24 hrs by microdilution method; assay type: functional
[33] = tested on: Aspergillus niger; experiment: Antifungal activity against Aspergillus niger at 50 ug/ml incubated for 48 hrs by agar well diffusion method; assay type: functional; settings: read-out: DIZ; method in brief: as §3
[34] = tested on: Fusarium oxysporum; experiment: Antifungal activity against Fusarium oxysporum at 25 ug/ml incubated for 48 hrs by agar well diffusion method; assay type: functional; settings: read-out: DIZ; method in brief: as §3
[35] = tested on: Aspergillus niger; experiment: Antifungal activity against Aspergillus niger at 75 ug/ml incubated for 48 hrs by agar well diffusion method; assay type: functional; settings: read-out: DIZ; method in brief: as §3
[36] = tested on: Candida albicans; experiment: Antifungal activity against Candida albicans at 100 ug/ml incubated for 48 hrs by agar well diffusion method; assay type: functional; settings: read-out: DIZ; method in brief: as §3
[37] = tested on: Staphylococcus aureus; experiment: Antibacterial activity against Staphylococcus aureus at 25 ug/ml incubated for 24 hrs by agar well diffusion method; assay type: functional; settings: read-out: DIZ; method in brief: as §1

Q: Which zone of inhibition at 50 µg/mL [1] does the source give for `Cl.N[C@@H](Cc1ccc(O)cc1)C(=O)Oc1ccc2c(=O)c3ccccc3oc2c1` here?
A: 27 mm

Q: What about the MIC [2] of the same compound?
A: 21 µg/mL

Q: What about the zone of inhibition at 25 µg/mL [3] of the same compound?
A: 23 mm

Q: What about the zone of inhibition at 100 µg/mL [4] of the same compound?
A: 39 mm

Q: And the zone of inhibition at 75 µg/mL [5]?
A: 36 mm

Q: And the zone of inhibition at 100 µg/mL [6]?
A: 41 mm

Q: And the zone of inhibition at 100 µg/mL [7]?
A: 40 mm

Q: And the MIC [8]?
A: 17 µg/mL

Q: And the zone of inhibition at 25 µg/mL [9]?
A: 21 mm

Q: What about the zone of inhibition at 25 µg/mL [10] of the same compound?
A: 24 mm

Q: What about the zone of inhibition at 25 µg/mL [11] of the same compound?
A: 21 mm

Q: What about the zone of inhibition at 25 µg/mL [12] of the same compound?
A: 23 mm

Q: And the MIC [13]?
A: 20 µg/mL

Q: And the zone of inhibition at 75 µg/mL [14]?
A: 35 mm

Q: What about the Activity [15] of the same compound?
A: Active

Q: What about the zone of inhibition at 50 µg/mL [16] of the same compound?
A: 30 mm

Q: What about the zone of inhibition at 75 µg/mL [17] of the same compound?
A: 35 mm

Q: What about the zone of inhibition at 50 µg/mL [18] of the same compound?
A: 26 mm

Q: What about the zone of inhibition at 75 µg/mL [19] of the same compound?
A: 31 mm

Q: And the zone of inhibition at 75 µg/mL [20]?
A: 38 mm

Q: And the zone of inhibition at 50 µg/mL [21]?
A: 26 mm

Q: What about the zone of inhibition at 50 µg/mL [22] of the same compound?
A: 28 mm

Q: And the zone of inhibition at 50 µg/mL [23]?
A: 26 mm

Q: What about the zone of inhibition at 75 µg/mL [24] of the same compound?
A: 34 mm

Q: And the MIC [25]?
A: 23 µg/mL

Q: What about the zone of inhibition at 100 µg/mL [26] of the same compound?
A: 40 mm

Q: And the zone of inhibition at 100 µg/mL [27]?
A: 39 mm

Q: And the MIC [28]?
A: 19 µg/mL

Q: What about the IC50 [29] of the same compound?
A: 32 µg/mL

Q: And the MIC [30]?
A: 23 µg/mL

Q: What about the zone of inhibition at 100 µg/mL [31] of the same compound?
A: 37 mm

Q: What about the MIC [32] of the same compound?
A: 18 µg/mL

Q: What about the zone of inhibition at 50 µg/mL [33] of the same compound?
A: 31 mm

Q: What about the zone of inhibition at 25 µg/mL [34] of the same compound?
A: 21 mm

Q: What about the zone of inhibition at 75 µg/mL [35] of the same compound?
A: 38 mm

Q: What about the zone of inhibition at 100 µg/mL [36] of the same compound?
A: 39 mm

Q: And the zone of inhibition at 25 µg/mL [37]?
A: 23 mm
